# Screens: PubChem BioAssay, several laboratories
# RGS4 act – potentiators or activators of RGS4; hit rate 0.92% among 310,000; HEK293 M3R/inducible RGS4, carbachol calcium flux Fluo4; hits give low values; AID 463111; B-score at 10 µM;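 active = B-score of the integrated calcium signal more than 4 SD below the library mean, with starting fluorescence not abnormally high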;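 note: negative B-score means reduced calcium response which marks RGS4 activation or potentiation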
#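 Test system: HEK293 cells with stable M3R and inducible RGS4; also added: carbachol at ECmax as muscarinic agonist stimulus; schedule: dye loading 30 min 37 °C, buffer rest 30 min RT; technique: kinetic calcium fluorescence imaging with Fluo4-AM dye, 2 µM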
# MrgX1 antag – blocks BAM8-22 activation of human MrgX1 receptor; Q96LB2; B-score at 10 µM; hit rate 1.3% among 310,000; MRGX1-HEK293 calcium flux, Fluo-4, BAM8-22 antagonism; hits give low values;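 active = calcium-response B-score plate-corrected more than 3 library SD below zero, starting fluorescence within 5 deviations, no agonist response on first addition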;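 note: peak minus trough fluorescence over baseline after final BAM8-22 challenge near maximal dose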
# Target sequence (Q96LB2 whole entry, looked up): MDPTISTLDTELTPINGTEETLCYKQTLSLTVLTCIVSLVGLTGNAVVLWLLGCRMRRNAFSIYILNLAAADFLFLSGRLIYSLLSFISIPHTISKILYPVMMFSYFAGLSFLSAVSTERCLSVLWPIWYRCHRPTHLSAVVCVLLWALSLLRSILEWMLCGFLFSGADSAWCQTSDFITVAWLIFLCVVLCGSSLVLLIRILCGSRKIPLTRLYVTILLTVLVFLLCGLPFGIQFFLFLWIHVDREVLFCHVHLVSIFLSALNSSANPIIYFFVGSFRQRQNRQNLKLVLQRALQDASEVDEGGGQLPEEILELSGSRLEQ
# RGS4 inh – human RGS4 inhibition; B-score at 10 µM; HEK293 M3R/RGS4 inducible, Fluo-4 calcium flux; hits give high values; triggered by carbachol at its EC20; P49798; hit rate 0.45% among 310,000;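 active = B-score, a plate-corrected calcium signal, over three deviations above library mean, with baseline fluorescence within five deviations of library mean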;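 note: RGS4 expression induced by doxycycline in cells with stable M3 receptor; B-score is computed from the integrated fluorescence ratio over baseline after carbachol; higher B-score means a larger calcium signal and so more RGS4 inhibition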
# Target sequence (P49798 whole entry, looked up): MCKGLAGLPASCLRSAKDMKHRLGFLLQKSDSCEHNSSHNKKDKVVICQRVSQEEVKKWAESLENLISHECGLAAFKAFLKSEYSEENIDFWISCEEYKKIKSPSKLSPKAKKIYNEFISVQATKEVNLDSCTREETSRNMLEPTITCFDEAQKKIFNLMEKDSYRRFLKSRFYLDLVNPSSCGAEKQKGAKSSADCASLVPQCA
# MrgX1 allo act – human MrgX1 positive allosteric modulation, primary screen; Q96LB2; hit rate 0.63% among 310,000; B-score at 10 µM; MrgX1-HEK293, Fluo-4 calcium flux, FDSS; hits give high values;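 active = plate-corrected calcium response at least 3 library SD above typical, normal starting fluorescence, not activating the receptor alone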;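 note: compound read alongside a low EC10 to EC30 dose of BAM8-22 agonist; peak minus trough fluorescence over baseline measured at the second addition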
# MrgX1 ag – activates human MrgX1 receptor signaling; Q96LB2; MrgX1-HEK293 cells, Fluo-4 calcium fluorescence, agonist mode; hits give high values; hit rate 0.44% among 310,000; B-score at 10 µM;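 active = calcium response B-score plate-corrected fluorescence ratio at least 3 library SD, with starting fluorescence B-score inside 5 SD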
#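 times = overnight plating, then 30 min 37 °C plus 30 min room-temperature dye loading | assay system = stable human MrgX1 HEK293 cell line | input = fifteen thousand cells per well | signal = kinetic calcium dye fluorescence, Fluo-4 NW | dosing = compound delivered in addition one of three | read-out = B-scored fluorescence response ratio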
# Cl transport mod – modulates chloride dependent transport by human KCC2; B-score of Tl+ flux slope (higher = more flux/activation; lower = inhibition) at 10 µM; Q9H2X9; hit rate 2.2% among 190,000; KCC2 cells, thallium flux FluoZin-2 fluorescence;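 active = thallium flux slope and its plate-corrected score both differing from the plate sample mean at a set confidence after two filtering rounds, in either direction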;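 note: slope of fluorescence scaled to starting intensity during 10 to 20 s after thallium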
# KCC2 secondary – KCC2 (human) modulation, secondary assay; shares compounds with Cl transport mod; HEK293-KCC2, thallium flux, FluoZin2 fluorescence; hits give high values; normalised thallium flux (F/F0 slope) at 10 µM; hit rate 15% among 3,700; AID 1713;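 active = thallium flux slope above the same plate's solvent-only control mean plus 3 SD; inconclusive = the two replicate wells disagree; inactive = no significant difference from solvent-only control wells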
# KCC2 bumet counter – thallium flux persisting under bumetanide in KCC2 cells, counter-screen secondary assay; shares compounds with Cl transport mod; HEK293-KCC2 + bumetanide/ouabain, thallium flux FluoZin2; hits give high values; normalized thallium flux at 10 µM; hit rate 49% among 3,700; AID 1714;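 active = thallium entry rate above the same plate's blocked-transporter control wells by more than 3 SD; inconclusive = the two repeat wells disagree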;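 note: raw slope of fluorescence over initial fluorescence between 10 and 20 s after thallium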
# KCC2 secondary2 – confirmation of human KCC2 transport modulators; shares compounds with Cl transport mod; HEK293-KCC2, thallium flux FluoZin2 fluorescence; actives lie on both sides; F/F0 rise rate, 10–20 s post-thallium; normalized thallium flux at 10 µM; hit rate 23% among 3,700; AID 1715;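 active = thallium flux slope more than 3 SD above or below the plate's solvent-only control mean, mostly below; inconclusive = the two repeat wells disagreed; inactive = no significant shift from solvent-only controls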;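 note: raw slope with 0.1% DMSO as baseline and bumetanide as block control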
# HEK293 Tl flux – parental HEK flux effect, counter-screen; HEK293 parental cells, thallium flux FluoZin2, ouabain; baseline-ratio fluorescence slope, 10–20 s after thallium; hit rate 46% among 3,700; AID 1716; thallium flux rate (normalised fluorescence) at 10 µM; shares compounds with Cl transport mod;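 active = thallium flux rate significantly above the same plate's solvent-only control wells, beyond their mean plus 3 SD; inconclusive = the two replicate wells gave conflicting results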
# KCC2 retest ouab – confirmation of human KCC2 modulators with ouabain; hit rate 48% among 3,700; AID 1717; shares compounds with Cl transport mod; HEK293-KCC2, thallium flux FluoZin2 fluorescence; bidirectional: low = inhibitor, high = activator; raw Tl+ flux slope (below DMSO = inhibition, above = activation) at 10 µM;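 active = thallium flux slope beyond 3 SD from same-plate DMSO control mean in most replicates, usually higher, sometimes lower; inconclusive = repeat tests gave conflicting results; inactive = no significant difference from controls in most replicates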;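 note: slope of initial-normalized fluorescence between seconds 10 and 20 after thallium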
# HEK counter2 – acts in parental HEK cells, second KCC2 counter-screen | shares compounds with Cl transport mod | HEK293 parental, thallium flux FluoZin-2 fluorescence slope | thallium flux slope at 10 µM | hit rate 33% among 3,700 | AID 1718;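 active = thallium flux slope above the same plate's solvent-control mean plus 3 SD in both duplicate wells; inconclusive = duplicate wells that disagreed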;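 note: run without ouabain in cells lacking the KCC2 cotransporter; slope of fluorescence scaled to its starting value between 10 and 20 s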
# * = called active by the depositor; i = inactive; ? = inconclusive; nt = no result shown. Sampled rows, rich in hits. Any-hit rate of the full collection: about 4.7%.
SMILES,RGS4 act,MrgX1 antag,RGS4 inh,MrgX1 allo act,MrgX1 ag,Cl transport mod,KCC2 secondary,KCC2 bumet counter,KCC2 secondary2,HEK293 Tl flux,KCC2 retest ouab,HEK counter2
CCC(=O)N1CCN(c2ccccc2NC(=S)NC(=O)c2ccco2)CC1,i,i,i,i,i,nt,nt,nt,nt,nt,nt,nt
Cc1cc(C)c2nc(N3CCC(C(=O)NCCCN4CCCC4=O)CC3)sc2c1,i,i,i,i,i,nt,nt,nt,nt,nt,nt,nt
CCCCNC(=S)N/N=C/c1sccc1C,i,i,i,i,i,10*,0.01,0.017*,0.034,0.019*,?,?
O=C(NCCCN1CCCC1)c1ccc2c(c1)N(Cc1ccccc1F)C(=O)c1ccccc1S2=O (configuration not stated),i,i,i,i,i,nt,nt,nt,nt,nt,nt,nt
CCCc1cc(C(=O)Nc2sc(C)c(CC)c2C#N)no1,i,i,i,i,i,9.7*,0.012,0.026*,0.037,0.021*,0.029*,0.013*
C=CCN(c1cccc(C(F)(F)F)c1)S(=O)(=O)c1cccc(C(=O)OCC(=O)NCCC)c1,i,i,i,i,i,-4.2*,?,0.004,0.024*,0.0059*,0.014*,?
CC(C)c1ccc(NC(=O)c2ccc(Br)o2)cc1,i,i,i,i,i,nt,nt,nt,nt,nt,nt,nt
Cc1onc(-c2ccccc2)c1C(=O)NNC(=S)NC(=O)/C=C/c1cccs1,i,i,i,i,58*,6.7*,0.0067,0.027*,?,0.016*,0.03*,0.018*
CC(C)n1c(=S)[nH]c2cc(Cl)ccc21,i,i,i,i,i,28*,0.016*,0.09*,0.04,0.03*,0.039*,0.015*
CN(CC(=O)Nc1ccc(F)cc1)C(=O)COc1ccccc1Cc1ccccc1,i,i,i,i,i,nt,nt,nt,nt,nt,nt,nt
Nn1c(Cc2cccc3ccccc23)nnc1SCC(=O)NC1CCS(=O)(=O)C1 (configuration not stated),i,i,i,i,i,5.7*,0.0092,0.0056,0.036,0.0083,0.019,0.012
COc1ccccc1CNc1n[nH]c(NCc2ccccc2OC)n1,i,i,i,i,i,nt,?,0.005,0.03,0.0075,0.018,0.011
Cc1ccc(C(=O)N2CCN(c3ccc([N+](=O)[O-])cc3-n3cccc3)CC2)cc1,i,i,i,i,i,-1.7,nt,nt,nt,nt,nt,nt
O=C(NCCc1ccccc1)/C(=N\O)c1ccccc1,i,i,i,i,i,nt,0.006,0.0044,?,0.0072,0.016,0.01
FC(F)(F)c1ccc(Cl)c(NC(=S)N/N=C/c2ccccc2C(F)(F)F)c1,i,i,i,i,i,4.9*,0.0073,0.014*,?,0.014*,?,0.013*
O=C(Nc1nnc(-c2cccc(F)c2)s1)Nc1ccccc1F,i,i,i,i,i,3.8*,0.0064,0.0048,0.031,0.0074,0.02,0.011
Cc1cc2c(cc1S(=O)(=O)N(C)c1ccccc1)n(C)c(=O)n2C,i,i,i,i,i,nt,nt,nt,nt,nt,nt,nt
O=C(NC(=S)N1CCc2ccccc21)C1CCC1,i,i,i,i,i,14*,0.0082,0.025*,0.033,0.018*,?,0.016*
Cc1ccccc1N1CCN(C2CCCN(C(=O)c3snnc3C)C2)CC1 (configuration not stated),i,i,i,i,i,nt,nt,nt,nt,nt,nt,nt
Cc1ccc(CCNS(=O)(=O)c2ccc3c(c2)NC(=O)C(C)C(=O)N3)cc1 (configuration not stated),i,i,i,i,i,nt,nt,nt,nt,nt,nt,nt
CN(Cc1ccccc1)C1CCN(Cc2ccccc2[N+](=O)[O-])CC1,i,i,i,i,i,nt,nt,nt,nt,nt,nt,nt
Cc1cc(C)c(S(=O)(=O)Nc2cccc3nsnc23)c(C)c1,i,i,i,i,i,23*,0.018*,0.074*,0.037,0.041*,0.074*,0.019*
Cc1cccc(NC(=S)N/N=C(\c2ccccc2)C(C)C)c1,i,i,i,i,i,33*,0.0059,0.06*,0.05*,0.04*,0.055*,0.036*
S=c1nc2ccccc2c2nc(-c3ccccc3)[nH]n12,i,i,i,i,i,32*,0.03*,0.046*,0.036,0.013*,0.041*,0.017*
FC(F)(F)c1cc(-c2ccco2)nc(NCc2cccnc2)n1,i,i,i,i,i,nt,0.0075,0.0045,0.03,0.0065,0.018,0.0097
SMILES,RGS4 act,MrgX1 antag,RGS4 inh,MrgX1 allo act,MrgX1 ag,Cl transport mod,KCC2 secondary,KCC2 bumet counter,KCC2 secondary2,HEK293 Tl flux,KCC2 retest ouab,HEK counter2
CC1=CCCC(C)(C)C1/C=C/C(C)=N/NC(=O)c1ccncc1 (configuration not stated),i,i,i,i,i,5.3*,?,0.046*,0.032,0.016*,?,0.012*
COc1ccc(C(=O)N2CCN(C)C(=O)[C@@H]2C)cc1OC1CCN(C(C)=O)CC1,i,i,i,i,i,nt,nt,nt,nt,nt,nt,nt
C/C(CC(C)(C)c1ccccc1)=N\NS(=O)(=O)c1ccccc1,i,i,i,i,i,-0.055,nt,nt,nt,nt,nt,nt
COC(=O)c1cc(OC)c(OC)cc1NC(=O)c1cc(OC)cc(OC)c1,i,i,i,i,i,5.3*,0.0092,0.0052,0.031,0.0068,0.021,0.0094
O=[N+]([O-])c1ccc(O)c(/C=N/n2cnc3ccccc32)c1,i,i,i,i,i,-4.5*,0.0055,0.0049,0.021*,0.0061*,0.013*,?
Cc1ccc(C)n1NC(=O)c1ccccc1,i,i,i,i,i,-5.8*,0.0084,?,0.034,0.0079,0.022,0.011
CC(=O)c1ccc(NC2=C(N3CCOCC3)C(=O)c3ccccc3C2=O)cc1,i,i,i,i,i,-0.35,nt,nt,nt,nt,nt,nt
Cc1ccc(OCCC(=O)OCC(=O)NC(=O)c2ccccc2)cc1,i,i,i,i,i,nt,nt,nt,nt,nt,nt,nt
